From ChEMBL document CHEMBL2177098, “Synthesis and evaluation of novel ¹⁸F labeled 2-pyridinylbenzoxazole and 2-pyridinylbenzothiazole derivatives as ligands for positron emission tomography (PET) imaging of β-amyloid plaques” (J Med Chem, 2012)

What was measured:
Intestine [1] = test: Drug uptake in ICR mouse intestine assessed per organ at 370 kBq/100 ul, iv at 30 mins by gamma-counting analysis; type: ADME, organism-based; details: in vivo, 0.5 h
Procedure, shortened: (§1)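 Male ICR mice (5 weeks, about 20 g) got 18F tracer in saline (370 KBq per 100 μL) via tail vein; n = 5 per time point, killed at 2, 10, 30, 60 min. Organs removed and γ-counted against diluted injectate; expressed as % injected dose per organ.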

Intestine [2] = test: Drug uptake in ICR mouse intestine assessed per organ at 370 kBq/100 ul, iv at 10 mins by gamma-counting analysis; type: ADME, organism-based; details: in vivo; procedure, shortened: as §1
Intestine [3] = test: Drug uptake in ICR mouse intestine assessed per organ at 370 kBq/100 ul, iv at 2 mins by gamma-counting analysis; type: ADME, organism-based; details: in vivo; procedure, shortened: as §1
Stomach [4] = test: Drug uptake in ICR mouse stomach assessed per organ at 370 kBq/100 ul, iv at 60 mins by gamma-counting analysis; type: ADME, organism-based; details: in vivo, 1 h
Procedure, shortened: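 Normal male ICR mice (5 weeks, about 20 g) received the ¹⁸F tracer in saline (370 KBq per 100 μL) by tail-vein injection. Groups of n = 5 were killed at 2, 10, 30 and 60 min. Organs were removed, weighed and γ-counted against diluted aliquots of the injectate, giving % dose per gram. Stomach and intestine were expressed per organ. The brain ratio is 2 min/60 min uptake. Values are mean ± SD.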

Stomach [5] = test: Drug uptake in ICR mouse stomach assessed per organ at 370 kBq/100 ul, iv at 10 mins by gamma-counting analysis; type: ADME, organism-based; details: in vivo; procedure, shortened: as §1
Stomach [6] = test: Drug uptake in ICR mouse stomach assessed per organ at 370 kBq/100 ul, iv at 2 mins by gamma-counting analysis; type: ADME, organism-based; details: in vivo; procedure, shortened: as §1
Kidney [7] = test: Drug uptake in ICR mouse kidney at 370 kBq/100 ul, iv at 60 mins by gamma-counting analysis; type: ADME, organism-based; details: in vivo, 1 h
Procedure, shortened: (§2)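 Male ICR mice (5 weeks, about 20 g) got 18F tracer in saline (370 KBq per 100 μL) via tail vein; n = 5 per time point, killed at 2, 10, 30, 60 min. Organs weighed and γ-counted; percent dose per gram wet tissue from comparison with diluted injectate aliquots.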

Kidney [8] = test: Drug uptake in ICR mouse kidney at 370 kBq/100 ul, iv at 30 mins by gamma-counting analysis; type: ADME, organism-based; details: in vivo, 0.5 h; procedure, shortened: as §2
Kidney [9] = test: Drug uptake in ICR mouse kidney at 370 kBq/100 ul, iv at 10 mins by gamma-counting analysis; type: ADME, organism-based; details: in vivo; procedure, shortened: as §2
Lung [10] = test: Drug uptake in ICR mouse lung at 370 kBq/100 ul, iv at 60 mins by gamma-counting analysis; type: ADME, organism-based; details: in vivo, 1 h; procedure, shortened: as §2
Lung [11] = test: Drug uptake in ICR mouse lung at 370 kBq/100 ul, iv at 30 mins by gamma-counting analysis; type: ADME, organism-based; details: in vivo, 0.5 h; procedure, shortened: as §2
Lung [12] = test: Drug uptake in ICR mouse lung at 370 kBq/100 ul, iv at 10 mins by gamma-counting analysis; type: ADME, organism-based; details: in vivo; procedure, shortened: as §2
Lung [13] = test: Drug uptake in ICR mouse lung at 370 kBq/100 ul, iv at 2 mins by gamma-counting analysis; type: ADME, organism-based; details: in vivo; procedure, shortened: as §2
Spleen [14] = test: Drug uptake in ICR mouse spleen at 370 kBq/100 ul, iv at 10 mins by gamma-counting analysis; type: ADME, organism-based; details: in vivo; procedure, shortened: as §2
Spleen [15] = test: Drug uptake in ICR mouse spleen at 370 kBq/100 ul, iv at 30 mins by gamma-counting analysis; type: ADME, organism-based; details: in vivo, 0.5 h; procedure, shortened: as §2
Spleen [16] = test: Drug uptake in ICR mouse spleen at 370 kBq/100 ul, iv at 2 mins by gamma-counting analysis; type: ADME, organism-based; details: in vivo; procedure, shortened: as §2
Liver [17] = test: Drug uptake in ICR mouse liver at 370 kBq/100 ul, iv at 60 mins by gamma-counting analysis; type: ADME, organism-based; details: in vivo, 1 h; procedure, shortened: as §2
Liver [18] = test: Drug uptake in ICR mouse liver at 370 kBq/100 ul, iv at 30 mins by gamma-counting analysis; type: ADME, organism-based; details: in vivo, 0.5 h; procedure, shortened: as §2
Liver [19] = test: Drug uptake in ICR mouse liver at 370 kBq/100 ul, iv at 2 mins by gamma-counting analysis; type: ADME, organism-based; details: in vivo; procedure, shortened: as §2
Liver [20] = test: Drug uptake in ICR mouse liver at 370 kBq/100 ul, iv at 10 mins by gamma-counting analysis; type: ADME, organism-based; details: in vivo; procedure, shortened: as §2
Heart [21] = test: Drug uptake in ICR mouse heart at 370 kBq/100 ul, iv at 60 mins by gamma-counting analysis; type: ADME, organism-based; details: in vivo, 1 h; procedure, shortened: as §2
Heart [22] = test: Drug uptake in ICR mouse heart at 370 kBq/100 ul, iv at 30 mins by gamma-counting analysis; type: ADME, organism-based; details: in vivo, 0.5 h; procedure, shortened: as §2
Heart [23] = test: Drug uptake in ICR mouse heart at 370 kBq/100 ul, iv at 10 mins by gamma-counting analysis; type: ADME, organism-based; details: in vivo; procedure, shortened: as §2
Brain [24] = test: Drug uptake in ICR mouse brain at 370 kBq/100 ul, iv at 60 mins by gamma-counting analysis; type: ADME, organism-based; details: in vivo, 1 h; procedure, shortened: as §2
Heart [25] = test: Drug uptake in ICR mouse heart at 370 kBq/100 ul, iv at 2 mins by gamma-counting analysis; type: ADME, organism-based; details: in vivo; procedure, shortened: as §2
Brain [26] = test: Drug uptake in ICR mouse brain at 370 kBq/100 ul, iv at 30 mins by gamma-counting analysis; type: ADME, organism-based; details: in vivo, 0.5 h; procedure, shortened: as §2
Brain [27] = test: Drug uptake in ICR mouse brain at 370 kBq/100 ul, iv at 10 mins by gamma-counting analysis; type: ADME, organism-based; details: in vivo; procedure, shortened: as §2
Brain [28] = test: Drug uptake in ICR mouse brain at 370 kBq/100 ul, iv at 2 mins by gamma-counting analysis; type: ADME, organism-based; details: in vivo; procedure, shortened: as §2
Blood [29] = test: Drug uptake in ICR mouse blood at 370 kBq/100 ul, iv at 30 mins by gamma-counting analysis; type: ADME, organism-based; details: in vivo, 0.5 h; procedure, shortened: as §2
Blood [30] = test: Drug uptake in ICR mouse blood at 370 kBq/100 ul, iv at 60 mins by gamma-counting analysis; type: ADME, organism-based; details: in vivo, 1 h; procedure, shortened: as §2
Blood [31] = test: Drug uptake in ICR mouse blood at 370 kBq/100 ul, iv at 2 mins by gamma-counting analysis; type: ADME, organism-based; details: in vivo; procedure, shortened: as §2
Brain [32] = test: Drug uptake in healthy human brain at 370 KBq/100 ul after 1 hr by autoradiographic analysis; type: ADME, tissue-based; details: in vitro
[33] = Displacement of [125I]-IMPY from amyloid beta (1 to 42) fibrils after 2 hrs by gamma-counting analysis
Procedure, shortened: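 Competition binding with aggregated Aβ1-42 fibrils and [125I]IMPY (60000−100000 cpm/100 μL) in 0.05% BSA (1 mL total); inhibitors 10⁻⁴−10^−8.5 M in ethanol. Incubated 37 °C for 2 h, then GF/B vacuum filtration with PBS (0.02 M, pH 7.4) washes and γ counting. Three repeats; IC50 converted to Ki by Cheng−Prusoff.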

[34] = Metabolic stability in mouse plasma at 1.85 MBq after 60 mins by HPLC analysis; type: ADME, cell-free; details: read-out: Stability
Procedure, shortened: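 Purified tracer (1.85 MBq) was incubated with 100 μL mouse plasma at 37 °C for 2, 10, 30 and 60 min. Read-out was the percentage of activity remaining as intact tracer.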

Bone [35] = test: Drug uptake in ICR mouse bone at 370 kBq/100 ul, iv at 60 mins by gamma-counting analysis; type: ADME, organism-based, Bone element; details: in vivo, 1 h; procedure, shortened: as §2
Bone [36] = test: Drug uptake in ICR mouse bone at 370 kBq/100 ul, iv at 10 mins by gamma-counting analysis; type: ADME, organism-based, Bone element; details: in vivo; procedure, shortened: as §2
Intestine [37] = test: Drug uptake in ICR mouse intestine assessed per organ at 370 kBq/100 ul, iv at 60 mins by gamma-counting analysis; type: ADME, organism-based; details: in vivo, 1 h; procedure, shortened: as §1

CNc1ccc(-c2nc3cc(OCC[18F])ccc3o2)cn1
Drug uptake (Intestine [1]): 33.66 %ID | Drug uptake (Intestine [2]): 19.61 %ID | Drug uptake (Intestine [3]): 9.87 %ID | Drug uptake (Stomach [4]): 3.89 %ID | Drug uptake (Stomach [5]): 5.59 %ID | Drug uptake (Stomach [6]): 3.24 %ID | Drug uptake (Kidney [7]): 3.04 % ID/g | Drug uptake (Kidney [8]): 2.17 % ID/g | Drug uptake (Kidney [9]): 3.52 % ID/g | Drug uptake (Lung [10]): 2.57 % ID/g | Drug uptake (Lung [11]): 2.29 % ID/g | Drug uptake (Lung [12]): 2.8 % ID/g | Drug uptake (Lung [13]): 4.14 % ID/g | Drug uptake (Spleen [14]): 2.13 % ID/g | Drug uptake (Spleen [15]): 1.63 % ID/g | Drug uptake (Spleen [16]): 3.32 % ID/g | Drug uptake (Liver [17]): 2.64 % ID/g | Drug uptake (Liver [18]): 3.95 % ID/g | Drug uptake (Liver [19]): 10.48 % ID/g | Drug uptake (Liver [20]): 8.5 % ID/g | Drug uptake (Heart [21]): 2.05 % ID/g | Drug uptake (Heart [22]): 1.84 % ID/g | Drug uptake (Heart [23]): 2.34 % ID/g | Drug uptake (Brain [24]): 1.55 % ID/g | Drug uptake (Heart [25]): 4.66 % ID/g | Drug uptake (Brain [26]): 1.69 % ID/g | Drug uptake (Brain [27]): 2.24 % ID/g | Drug uptake (Brain [28]): 7.23 % ID/g | Drug uptake (Blood [29]): 2.55 % ID/g | Drug uptake (Blood [30]): 3.2 % ID/g | Drug uptake (Blood [31]): 3.36 % ID/g | Drug uptake (Brain [32]): Not Active | Ki [33]: 8 nM | remaining at 1 h, 1.85 MBq [34]: > 95% | Drug uptake (Bone [35]): 2.37 % ID/g | Drug uptake (Bone [36]): 1.11 % ID/g | Drug uptake (Intestine [37]): 39.05 %ID
